Three compounds from ChEMBL document CHEMBL3112482, “Nonclassical antifolates, part 5. Benzodiazepine analogs as a new class of DHFR inhibitors: synthesis, antitumor testing and molecular modeling study” (Eur J Med Chem, 2014) can be followed below.

One assay addresses T1, Dihydrofolate reductase (Bos taurus, UniProt P00376).
T1 sequence (P00376 whole entry): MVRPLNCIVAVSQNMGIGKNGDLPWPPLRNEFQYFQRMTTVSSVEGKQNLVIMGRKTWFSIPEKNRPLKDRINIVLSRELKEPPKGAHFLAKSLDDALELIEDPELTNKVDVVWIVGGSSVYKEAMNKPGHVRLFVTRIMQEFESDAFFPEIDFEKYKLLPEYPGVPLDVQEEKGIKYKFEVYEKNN
The assay can be described thus: Inhibition of bovine liver DHFR measured for every 1 min of 10 mins.

Assay [1] has as its target Dihydrofolate reductase (Bos taurus) (UniProt P00376). The assay can be described thus: Ratio of MTX IC50 to compound IC50 for bovine liver DHFR. The procedure, abridged: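 Bovine liver DHFR in Tris buffer pH 7.5, with dihydrofolate substrate. Final working levels were 0.29 g/l NADPH and 15 U/l DHFR. Absorbance was read at 340 nm at room temperature in kinetic mode every 1 min for 10 min. ΔA/min was taken relative to DMSO control to give % inhibition versus log concentration, from which the IC50 was derived. Methotrexate was the reference.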

Usually IC50 stands for the concentration at which inhibition is half-maximal. Lower therefore signals greater potency in that assay.

Turning to `Brc1ccc(/C=C2\CCCC3=C(c4ccc(Br)cc4)Nc4ccccc4N=C32)cc1`, the 50% inhibitory concentration (IC50) against Dihydrofolate reductase was 65000 nM.
For `Clc1cc2c(cc1Cl)NC(c1ccc(Br)cc1)=C1CCC/C(=C\c3ccc(Br)cc3)C1=N2`, on Dihydrofolate reductase, the 50% inhibitory concentration (IC50) amounted to 100 nM.
On Dihydrofolate reductase, `COc1ccc(/C=C2\CCCC3=C(c4ccc(OC)c(OC)c4)Nc4cc(C)c(C)cc4N=C32)cc1OC` came in with an IC50 of 4 nM. Also, the Ratio IC50 in assay [1] came to 20.
